Data on five compounds can be found in ChEMBL document CHEMBL1126255, “Excitatory amino acid receptor ligands. Synthesis and biological activity of 3-isoxazolol amino acids structurally related to homoibotenic acid” (J Med Chem, 1992).

In test [1] the target is T1, Glutamate receptor ionotropic, AMPA (Rattus norvegicus, UniProt P19490+P19491+P19492+P19493). Kind of test: Concentration required for 50% inhibition of [3H]AMPA binding to AMPA receptor in rat cortical slice preparation.
For test [2], the target named is Glutamate receptor ionotropic, kainate. The experiment in a line: Concentration required for 50% inhibition of [3H]-kainic acid binding to ionotropic glutamate receptor ionotropic kainate in rat cortical slice preparation.
In test [3] the target is T1, Glutamate receptor ionotropic, AMPA. Kind of test: Concentration required for 50% inhibition of [3H]Glu binding to AMPA receptor in rat cortical slice preparation in the presence of 2.5 mM CaCl2.
Test [4] addresses Glutamate NMDA receptor. Kind of test: Concentration required for 50% inhibition of [3H]-CPP binding to N-methyl-D-aspartate glutamate receptor in rat cortical slice preparation. In a few lines: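 Rat brain membranes prepared by the Ransom and Stec method. [3H]CPP binding run per an earlier protocol, but ended by filtration through GF/B filters presoaked in 0.1% polyethyleneimine instead of centrifugation. At least three independent experiments per value.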

Test [5] concerns the target Glutamate NMDA receptor. The experiment in a line: Concentration required for 50% inhibition of [3H]-MK-801 binding to N-methyl-D-aspartate glutamate receptor in rat cortical slice preparation. In a few lines:
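Fully stimulated rat brain membranes prepared by the Ransom and Stec method. Otherwise per an earlier protocol. At least three independent experiments per value.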

For orientation: IC50 means the concentration that inhibits the measured activity by half. Take `CCCCc1c(O)noc1CC(N)C(=O)O` (configuration not stated): the half-inhibitory concentration (IC50) was 2 µM in test [1]; over 100 µM in test [2]; 0.18 µM in test [3]; over 100 µM on Glutamate NMDA receptor [4]; over 100 µM on Glutamate NMDA receptor [5].
On to `CC(C)(C)c1onc(O)c1CC(N)C(=O)O` (configuration not stated), for which the IC50 on Glutamate NMDA receptor [4] and at Glutamate NMDA receptor [5] was over 100 µM throughout.
As to `Cc1c(O)noc1CC(N)C(=O)O` (configuration not stated), the IC50 in test [1] was 0.6 µM; in test [2] it was over 100 µM; in test [3], 0.18 µM; at Glutamate NMDA receptor [4], over 100 µM; on Glutamate NMDA receptor [5], over 100 µM.
Consider `NC(Cc1onc(O)c1CCO)C(=O)O` (configuration not stated), for which the IC50 is 2 µM in test [1]; over 100 µM in test [2]; 0.14 µM in test [3]; over 100 µM on Glutamate NMDA receptor [4]; over 100 µM on Glutamate NMDA receptor [5].
For the compound `CCCCCCCCc1c(O)noc1CC(N)C(=O)O` (configuration not stated), the IC50 is over 100 µM in test [1]; over 100 µM in test [2]; 0.02 µM in test [3]; over 100 µM on Glutamate NMDA receptor [4]; over 100 µM at Glutamate NMDA receptor [5].
